Assays:
[1] = tested on: CCRF-CEM; assay: Tested for the inhibitory activity of virus induced giant cell formation in HIV-1 infected CEM cells; format: functional, cell-based; conditions: Homo sapiens
[2] = tested on: MT4; assay: Tested for the inhibitory activity of HIV-2 infected MT-4 cells; format: functional, cell-based; conditions: Homo sapiens
Method in brief: (§1)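 MT-4 cells (5 × 10^5/mL) grown in RPMI-1640 with 10% FCS, 2 mM L-glutamine and 0.075% NaHCO3. Infected with HIV-1 or HIV-2 at 100 CCID50/mL and mixed with compound dilutions (100 to 0.006 µg/mL). After 5 days viable cells were counted by trypan blue staining. EC50 is the concentration that reduces viable-cell loss in infected cultures by 50%.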

[3] = tested on: MT4; assay: Tested for the ratio between CC50 (MT-4) to EC50 (MT-4); format: functional, Homo sapiens
[4] = tested on: MT4; assay: Tested for the inhibitory activity of HIV-1 infected MT-4 cells; format: functional, cell-based; conditions: Homo sapiens; method in brief: as §1
[5] = tested on: MT4; assay: Tested for the cytotoxic concentration required to reduce the number of viable mock infected MT-4 cells; format: functional; conditions: Homo sapiens
Method in brief: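 Mock-infected MT-4 cells (5 × 10^5/mL) in RPMI-1640 with 10% FCS were exposed to compound dilutions (100 to 0.006 µg/mL). Viable cells were counted by trypan blue at day 5; about 150-200 cells were counted in controls. CC50 is the concentration that reduces viable cell number by 50%.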

[6] = tested on: CCRF-CEM; assay: Tested for the inhibitory activity of virus induced giant cell formation in HIV-2 infected CEM cells; format: functional, cell-based; conditions: Homo sapiens

Row | SMILES | EC50 [1] | EC50 [2] | Ratio [3] | EC50 [4] | CC50 [5] | EC50 [6]
1 | CNC(=O)c1cnnn1[C@@H]1O[C@H](CO[Si](C)(C)C(C)(C)C)[C@@]2(OS(=O)(=O)C=C2N)[C@H]1O[Si](C)(C)C(C)(C)C | 0.08 µM | > 7 µM | 171 | 0.16 µM | 27 µM | > 7 µM
2 | CC(=O)c1cn([C@@H]2O[C@H](CO[Si](C)(C)C(C)(C)C)[C@@]3(OS(=O)(=O)C=C3N)[C@H]2O[Si](C)(C)C(C)(C)C)nn1 | 1.1 µM | > 7 µM | 8.6 | 1.5 µM | 13 µM | > 35 µM
3 | CC(=O)c1cnnn1[C@@H]1O[C@H](CO[Si](C)(C)C(C)(C)C)[C@@]2(OS(=O)(=O)C=C2N)[C@H]1O[Si](C)(C)C(C)(C)C | 1.1 µM | > 35 µM | 30 | 2.3 µM | 69 µM | > 70 µM
4 | Cc1cn([C@@H]2O[C@H](CO[Si](C)(C)C(C)(C)C)[C@@]3(OS(=O)(=O)C=C3N)[C@H]2O[Si](C)(C)C(C)(C)C)nn1 | 1.4 µM | > 35 µM | 8.4 | 2.8 µM | 23 µM | > 6.9 µM
5 | Cc1ccnc2c1NC(=O)c1cccnc1N2C1CC1 [NEVIRAPINE] | 0.11 µM | > 80 µM | >625 | 0.12 µM | > 80 µM | > 80 µM
6 | CCOC(OCC)c1cnnn1[C@@H]1O[C@H](CO[Si](C)(C)C(C)(C)C)[C@@]2(OS(=O)(=O)C=C2N)[C@H]1O[Si](C)(C)C(C)(C)C | > 150 µM | > 40 µM | ><1 | > 40 µM | > 150 µM | > 150 µM
7 | COC(=O)c1cnnn1[C@@H]1O[C@H](CO[Si](C)(C)C(C)(C)C)[C@@]2(OS(=O)(=O)C=C2N)[C@H]1O[Si](C)(C)C(C)(C)C | 0.13 µM | > 150 µM | 142 | 0.9 µM | 128 µM | > 40 µM
8 | COC(=O)c1cn([C@@H]2O[C@H](CO[Si](C)(C)C(C)(C)C)[C@@]3(OS(=O)(=O)C=C3N)[C@H]2O[Si](C)(C)C(C)(C)C)nn1 | 0.18 µM | > 150 µM | >=249 | 0.6 µM | ≥ 150 µM | > 40 µM
9 | CC(C)(C)[Si](C)(C)OC[C@H]1O[C@@H](n2nncc2C(N)=O)[C@H](O[Si](C)(C)C(C)(C)C)[C@]12OS(=O)(=O)C=C2N | 0.14 µM | > 7 µM | 28.1 | 0.52 µM | 15 µM | > 7 µM
10 | Cc1cn([C@H]2C[C@H](N=[N+]=[N-])[C@@H](CO)O2)c(=O)[nH]c1=O [ZIDOVUDINE] |  |  | 3000 |  | 6 µM | 
11 | CC(C)(C)[Si](C)(C)OC[C@H]1O[C@@H](n2nncc2CBr)[C@H](O[Si](C)(C)C(C)(C)C)[C@]12OS(=O)(=O)C=C2N | > 1.3 µM | > 6 µM | <2.1 | ≥ 6 µM | 13 µM | > 6 µM
12 | COCc1cnnn1[C@@H]1O[C@H](CO[Si](C)(C)C(C)(C)C)[C@@]2(OS(=O)(=O)C=C2N)[C@H]1O[Si](C)(C)C(C)(C)C | 0.9 µM | > 7 µM | 11 | 2.4 µM | 28 µM | > 14 µM
13 | CC(C)(C)[Si](C)(C)OC[C@H]1O[C@@H](n2nncc2CCCCl)[C@H](O[Si](C)(C)C(C)(C)C)[C@]12OS(=O)(=O)C=C2N | 0.82 µM | > 164 µM | 40.6 | 1.9 µM | 79 µM | > 7 µM
14 | CC(C)(C)[Si](C)(C)OC[C@H]1O[C@@H](n2cc(C(N)=O)nn2)[C@H](O[Si](C)(C)C(C)(C)C)[C@]12OS(=O)(=O)C=C2N | 0.9 µM | > 7 µM | 12.5 | 1.2 µM | 15 µM | > 7 µM
15 | CC(C)(C)[Si](C)(C)OC[C@H]1O[C@@H](n2cc(CCCCl)nn2)[C@H](O[Si](C)(C)C(C)(C)C)[C@]12OS(=O)(=O)C=C2N | 0.66 µM | > 170 µM | 91.4 | 0.58 µM | 53 µM | > 33 µM
16 | COC(=O)c1nnn([C@@H]2O[C@H](CO[Si](C)(C)C(C)(C)C)[C@@]3(OS(=O)(=O)C=C3N)[C@H]2O[Si](C)(C)C(C)(C)C)c1C(=O)OC | 0.53 µM | > 150 µM | 231 | 0.48 µM | 111 µM | > 30 µM
17 | CN(C)C(=O)c1cn([C@@H]2O[C@H](CO[Si](C)(C)C(C)(C)C)[C@@]3(OS(=O)(=O)C=C3N)[C@H]2O[Si](C)(C)C(C)(C)C)nn1 | 1.2 µM | > 7 µM | 28.1 | 0.42 µM | 12 µM | > 7 µM
18 | CCCc1cnnn1[C@@H]1O[C@H](CO[Si](C)(C)C(C)(C)C)[C@@]2(OS(=O)(=O)C=C2N)[C@H]1O[Si](C)(C)C(C)(C)C | 3.9 µM | > 350 µM | >56 | 3.13 µM | > 175 µM | > 35 µM
19 | CCOC(=O)c1cnnn1[C@@H]1O[C@H](CO[Si](C)(C)C(C)(C)C)[C@@]2(OS(=O)(=O)C=C2N)[C@H]1O[Si](C)(C)C(C)(C)C | 1.3 µM | > 165 µM | >51 | 3.2 µM | > 165 µM | > 165 µM
20 | CC(C)(C)[Si](C)(C)OC[C@H]1O[C@@H](n2cc(CBr)nn2)[C@H](O[Si](C)(C)C(C)(C)C)[C@]12OS(=O)(=O)C=C2N | > 1.3 µM | > 6.5 µM | <2.1 | ≥ 6.5 µM | 14 µM | > 1.3 µM
21 | CC(C)(C)[Si](C)(C)OC[C@H]1O[C@@H](n2ccnn2)[C@H](O[Si](C)(C)C(C)(C)C)[C@]12OS(=O)(=O)C=C2N | 3.4 µM | > 7.5 µM | 4.1 | 3.8 µM | 15 µM | > 7.5 µM
22 | CCCCc1cnnn1[C@@H]1O[C@H](CO[Si](C)(C)C(C)(C)C)[C@@]2(OS(=O)(=O)C=C2N)[C@H]1O[Si](C)(C)C(C)(C)C | 1.5 µM | > 170 µM | >=115 | 1.58 µM | ≥ 170 µM | > 35 µM
23 | CCOC(=O)c1nnn([C@@H]2O[C@H](CO[Si](C)(C)C(C)(C)C)[C@@]3(OS(=O)(=O)C=C3N)[C@H]2O[Si](C)(C)C(C)(C)C)c1C(=O)OCC | 1.6 µM | > 30 µM | 14.5 | 3.8 µM | 55 µM | > 60 µM
24 | Cc1cn([C@@H]2O[C@H](CO[Si](C)(C)C(C)(C)C)C3(OS(=O)(=O)C=C3N)[C@H]2O[Si](C)(C)C(C)(C)C)c(=O)[nH]c1=O (stereo not given in full) | 0.06 µM | > 20 µM |  |  | 14 µM | > 20 µM
25 | CC(C)(C)[Si](C)(C)OC[C@H]1O[C@@H](n2cc([Si](C)(C)C)nn2)[C@H](O[Si](C)(C)C(C)(C)C)[C@]12OS(=O)(=O)C=C2N | 2.8 µM | > 6.6 µM | <=1.44 | ≥ 6.6 µM | 9.5 µM | > 2.6 µM
26 | COCc1cn([C@@H]2O[C@H](CO[Si](C)(C)C(C)(C)C)[C@@]3(OS(=O)(=O)C=C3N)[C@H]2O[Si](C)(C)C(C)(C)C)nn1 | 2.3 µM | > 35 µM | 2.44 | 27 µM | 73 µM | > 70 µM
